In ChEMBL document CHEMBL1124947, “Cationic antiprotozoal drugs. Trypanocidal activity of 2-(4'-formylphenyl)imidazo[1,2-a]pyridinium guanylhydrazones and related derivatives of quaternary heteroaromatic compounds” (J Med Chem, 1990):

Experiments:
Mus musculus [1] = assay: Trypanocidal Activity at I.C.E. value 0.27 when administered perorally.; assay type: functional
Mus musculus [2] = assay: Trypanocidal Activity at I.C.E. value 0.92 when administered subcutaneously.; assay type: functional
Outline: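 Mice, in groups of five per dose, were given a standard inoculum of blood-stage T. rhodesiense that is lethal to all untreated controls, then dosed subcutaneously. Usually 11 dose levels were used (2^n × 0.42 mg/kg).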

Compound `Br.CCCSc1ccc2n(c1)cc(-c1ccc(/C=N/NC(=N)N)cc1)[n+]2C.[Br-]` has a CD50 (Mus musculus [1]) of 26 mg/kg and a CD50 (Mus musculus [2]) of 0.2 mg/kg.
